Assay results taken from ChEMBL document CHEMBL2346621, “Discovery of novel tricyclic indole derived inhibitors of HCV NS5B RNA dependent RNA polymerase” (Bioorg Med Chem, 2013).

Experiments:
Hepatitis C virus [1] = assay: Inhibition of HCV-1b Con-1 C-terminal His6x-tagged NS5B delta21 RNA dependent RNA polymerase expressed in Escherichia coli JM109 (DE3) assessed as [alpha-33P]CTP incorporation in RNA after 30 mins by scintillation counting analysis; set-up: species or system Hepatitis C virus subtype 1b; details: Con1, JM 109, 0.5 h
[2] = Cytotoxicity against human hepatoma cells assessed as cell viability by MTS assay; type: cell-based
How it was run: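 Cellular toxicity was measured by MTS assay, with GAPDH also used as an internal control, and expressed as CC50.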

Hepatitis C virus [3] = assay: Antiviral activity against Hepatitis C virus infected in human hepatoma cells assessed as reduction in replicon RNA level; type: functional, organism-based, Hepacivirus hominis
How it was run: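 Replicon-bearing hepatoma cells were used. EC50 is the concentration that reduces viral RNA levels by 50%.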

[4] = AUC (0 to 6 hrs) in rat at 10 mg/kg, po; type: ADME, organism-based; set-up: time < 6 hr, dose 10 mg/kg, route oral; details: plasma
How it was run: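 Rapid rat assay: single oral 10 mg/kg dose in 0.4% HPMC. Plasma AUC integrated over 0–6 h after dosing (AUC0–6 h).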

Compound	IC50 (Hepatitis C virus [1])	EC50 (Hepatitis C virus [3])	AUC(0-t) at 6 h [4]	CC50 [2]
Cc1coc2c1ccc1c2c(-c2ccc[nH]c2=O)c(C(=O)O)n1Cc1cc(F)ccc1F	2900 nM	–	–	> 10000 nM
O=C(O)c1c(-c2ccc[nH]c2=O)c2c3occ(Cl)c3ccc2n1Cc1cc(F)ccc1F	7 nM	120 nM	–	> 10000 nM
CCc1coc2c1ccc1c2c(-c2ccc[nH]c2=O)c(C(=O)O)n1Cc1cc(F)ccc1F	> 5000 nM	–	–	> 10000 nM
CS(=O)(=O)NC(=O)c1c(-c2ccc[nH]c2=O)c2c3occc3ccc2n1Cc1ccccc1F	8 nM	100 nM	9.5 µM·h	> 10000 nM
O=C(O)c1c(-c2ccc[nH]c2=O)c2c3c(ccc2n1Cc1cc(F)ccc1F)OC(F)(F)O3	7 nM	2000 nM	–	> 10000 nM
O=C(NS(=O)(=O)C1CC1)c1c(-c2ccc[nH]c2=O)c2c3occc3ccc2n1Cc1cc(F)ccc1F	16 nM	50 nM	–	> 10000 nM
CS(=O)(=O)NC(=O)c1c(-c2ccc[nH]c2=O)c2c3occc3ccc2n1Cc1ccc(F)cc1F	31 nM	80 nM	2.4 µM·h	> 10000 nM
CCS(=O)(=O)NC(=O)c1c(-c2ccc[nH]c2=O)c2c3occc3ccc2n1Cc1cc(F)ccc1F	6 nM	110 nM	0.7 µM·h	> 10000 nM
O=C(O)c1c(-c2ccc[nH]c2=O)c2c3ncsc3ccc2n1Cc1cc(F)ccc1F	9 nM	700 nM	–	> 10000 nM
O=C(NS(=O)(=O)Cc1ccccc1)c1c(-c2ccc[nH]c2=O)c2cc(Cl)ccc2n1Cc1cc(F)ccc1F	10 nM	1000 nM	–	–
O=C(O)c1c(-c2ccc[nH]c2=O)c2c3occc3ccc2n1Cc1cc(F)ccc1F	31 nM	160 nM	146 µM·h	> 10000 nM
CS(=O)(=O)NC(=O)c1c(-c2ccc[nH]c2=O)c2c3occc3ccc2n1Cc1cc(F)ccc1F	9 nM	50 nM	11 µM·h	> 10000 nM
O=C(O)c1c(-c2ccc[nH]c2=O)c2c3ccoc3ccc2n1Cc1cc(F)ccc1F	34 nM	3100 nM	–	> 10000 nM
O=C(O)c1c(-c2ccc[nH]c2=O)c2c3c(ccc2n1Cc1cc(F)ccc1F)CCO3	8 nM	460 nM	11 µM·h	> 10000 nM
Cc1ccccc1Cn1c(C(=O)NS(C)(=O)=O)c(-c2ccc[nH]c2=O)c2c3occc3ccc21	10 nM	50 nM	1.2 µM·h	> 10000 nM

Second part, led by results:

IC50 (Hepatitis C virus [1])	EC50 (Hepatitis C virus [3])	AUC(0-t) at 6 h [4]	Compound	CC50 [2]
6 nM	60 nM	–	Cc1ccc(Cn2c(C(=O)NS(C)(=O)=O)c(-c3ccc[nH]c3=O)c3c4occc4ccc32)c(C)c1	> 10000 nM
21 nM	2000 nM	–	Cc1cc2ccc3c(c(-c4ccc[nH]c4=O)c(C(=O)O)n3Cc3cc(F)ccc3F)c2o1	> 10000 nM
10 nM	30 nM	–	CS(=O)(=O)NC(=O)c1c(-c2ccc[nH]c2=O)c2c3occc3ccc2n1Cc1cc(C(N)=O)ccc1F	> 10000 nM
3 nM	50 nM	–	CS(=O)(=O)NC(=O)c1c(-c2ccc[nH]c2=O)c2c3occc3ccc2n1Cc1ccccc1Cl	> 10000 nM
3 nM	30 nM	0.3 µM·h	Cc1cccc(Cn2c(C(=O)NS(C)(=O)=O)c(-c3ccc[nH]c3=O)c3c4occc4ccc32)c1F	> 10000 nM
1700 nM	–	104 µM·h	O=C(O)c1c(-c2ccc[nH]c2=O)c2c3scnc3ccc2n1Cc1cc(F)ccc1F	> 10000 nM
27 nM	3500 nM	104 µM·h	O=C(O)c1c(-c2ccc[nH]c2=O)c2c3c(ccc2n1Cc1cc(F)ccc1F)CCC3	> 10000 nM
8 nM	50 nM	1 µM·h	CC(C)S(=O)(=O)NC(=O)c1c(-c2ccc[nH]c2=O)c2c3occc3ccc2n1Cc1cc(F)ccc1F	> 10000 nM
